Experimental data as given in ChEMBL document CHEMBL2057101, “Fluorocyclines. 2. Optimization of the C-9 side-chain for antibacterial activity and oral efficacy” (J Med Chem, 2012).
In brackets after ≈: the same amount, converted by molar mass.

Legend:
[1] = system: Staphylococcus aureus; assay: Antibacterial activity against methicillin-resistant Staphylococcus aureus VL-137; assay type: functional
How it was run: (§1)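 Broth microdilution MIC following CLSI methods in cation-adjusted Mueller Hinton broth, prepared fresh and held at 4 °C before testing. Defibrinated horse blood added to the medium where appropriate. Runs accepted when quality control ranges for comparator antibiotics and ATCC QC strains were met.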

[2] = system: Streptococcus pneumoniae; assay: Antibacterial activity against Streptococcus pneumoniae SPN160; assay type: functional; how it was run: as §1
[3] = system: Haemophilus influenzae; assay: Antibacterial activity against Haemophilus influenzae 551; assay type: functional
How it was run: (§2)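 MIC by broth microdilution in liquid medium per CLSI, in cation-adjusted Mueller Hinton broth made fresh and held at 4 °C before testing. Horse blood (defibrinated) added to the medium where appropriate. Runs were accepted only when the comparator antibiotics and ATCC QC strains fell within their recommended ranges.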

[4] = system: Streptococcus pyogenes; assay: Antibacterial activity against Streptococcus pyogenes; assay type: functional; how it was run: as §2
[5] = system: Moraxella catarrhalis; assay: Antibacterial activity against Moraxella catarrhalis; assay type: functional; how it was run: as §2
[6] = system: Acinetobacter baumannii; assay: Antibacterial activity against Acinetobacter baumannii; assay type: functional; how it was run: as §2
[7] = system: Staphylococcus aureus; assay: Antibacterial activity against methicillin-resistant Staphylococcus aureus VL-137 infected in neutropenic Balb/c mouse assessed as reduction in lung CFU at 50 mg/kg, po administered 2 and 12 hrs post infection measured 24 hrs post treatment; assay type: functional
How it was run: (§3)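 Female Balb/c mice (18−20 g) made neutropenic with IP cyclophosphamide, 150 and 100 mg/kg on days −4 and −1. Intranasal infection under light anesthesia. Treatment at 2 and 12 h post infection, oral 50 mg/kg/dose or IV 10 mg/kg/dose, six mice per group. At 24 h lungs were homogenized and plated on TSA (37 °C, 5% CO₂, overnight). Read-out is CFU/g lung.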

[8] = system: Staphylococcus aureus; assay: Antibacterial activity against methicillin-resistant Staphylococcus aureus VL-137 infected in neutropenic Balb/c mouse assessed as reduction in lung CFU at 10 mg/kg, iv administered 2 and 12 hrs post infection measured 24 hrs post treatment; assay type: functional; how it was run: as §3
[9] = system: Streptococcus pneumoniae; assay: Antibacterial activity against Streptococcus pneumoniae 1629 infected in immunocompetent CD-1 mouse infection model assessed as reduction in lung CFU at 30 mg/kg, po administered 5, 24 and 36 hrs post infection measured 48 hrs post treatment
[10] = system: Staphylococcus aureus; assay: Antibacterial activity against tetracycline-susceptible Staphylococcus aureus ATCC 13709 Smith isolate SA100; assay type: functional; how it was run: as §1
[11] = system: Staphylococcus aureus; assay: Antibacterial activity against tetracycline-resistant Staphylococcus aureus isolate SA161 expressing TetM gene; assay type: functional; how it was run: as §1
[12] = system: Staphylococcus aureus; assay: Antibacterial activity against tetracycline-resistant Staphylococcus aureus isolate SA158 expressing TetK gene; assay type: functional
[13] = system: Streptococcus pneumoniae; assay: Antibacterial activity against Streptococcus pneumoniae ATCC 49619 isolate 106; assay type: functional; how it was run: as §2
[14] = system: Streptococcus pneumoniae; assay: Antibacterial activity against tetracycline-resistant Streptococcus pneumoniae isolate 160 expressing tetM gene; assay type: functional
[15] = system: Escherichia coli; assay: Antibacterial activity against Escherichia coli ATCC 25922 isolate 107; assay type: functional; how it was run: as §2
[16] = system: Escherichia coli; assay: Antibacterial activity against Escherichia coli isolate EC155 expressing tetA gene; assay type: functional; how it was run: as §2
[17] = system: Klebsiella pneumoniae; assay: Antibacterial activity against Klebsiella pneumoniae ATCC 13883; assay type: functional; how it was run: as §2
[18] = system: Staphylococcus aureus; assay: Antibacterial activity against Staphylococcus aureus ATCC 13709 infected in CD-1 mouse assessed as increase in survival at 3 mg/kg, iv administered as single dose 1 hr post infection measured after 48 hrs post infection; assay type: functional
How it was run: (§4)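 Mouse septicemia screen: S. aureus grown to log phase, diluted in 5% mucin to give 90% mortality within 48 h, inoculum 1.98 × 10⁶ CFU/mouse, 0.5 mL intraperitoneal into female CD-1 mice (18−20 g). Six mice per group. Single 30 mg/kg oral gavage or 3 mg/kg IV dose 1 h post infection. Infection controls received sterile water vehicle. Survival recorded at 48 h.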

[19] = system: Staphylococcus aureus; assay: Antibacterial activity against Staphylococcus aureus ATCC 13709 infected in CD-1 mouse assessed as increase in survival at 30 mg/kg, po administered as single dose 1 hr post infection measured after 48 hrs post infection; assay type: functional; how it was run: as §4
[20] = system: Staphylococcus aureus; assay: Antibacterial activity against Staphylococcus aureus ATCC 13709 infected in po dosed CD-1 mouse assessed as increase in survival administered as single dose 1 hr post infection measured after 48 hrs post infection; assay type: functional; conditions: ATCC 13709, po, read-out: PD50
[21] = Oral bioavailability in CD1 mouse at 30 mg/kg; assay type: ADME, organism-based; conditions: CD1, mouse, in vivo
[22] = Oral bioavailability in rat; assay type: ADME, organism-based; conditions: in vivo
[23] = Oral bioavailability in human; assay type: ADME, organism-based; conditions: in vivo
[24] = system: Haemophilus influenzae; assay: Antibacterial activity against Haemophilus influenzae 551 infected in immunocompetent Sprague-Dawley rat assessed as reduction in lung CFU per gram of tissue at 100 mg/kg, po administered 5, 24 and 48 hrs post infection measured after 72 hrs; assay type: functional
How it was run: (§5)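 Male Sprague-Dawley rats (175–200 g), immunocompetent, infected intratracheally with H. influenzae 551 (0.05 mL) under light anesthesia. Dosing at 5, 24 and 48 h post infection: test agent 100 mg/kg/dose orally or 25 mg/kg/dose IV; azithromycin 50 mg/kg/dose orally. Six rats per dose. Lungs removed 72 h after treatment began, homogenized, serially diluted, plated on TSA-II, incubated overnight at 37 °C in 5% CO2; CFU/g lung calculated.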

[25] = system: Haemophilus influenzae; assay: Antibacterial activity against Haemophilus influenzae 551 infected in immunocompetent Sprague-Dawley rat assessed as reduction in lung CFU per gram of tissue at 25 mg/kg, iv administered 5, 24 and 48 hrs post infection measured after 72 hrs; assay type: functional; how it was run: as §5

Row | SMILES | MIC50 [1] [µg/mL] | MIC90 [1] [µg/mL] | MIC50 [2] [µg/mL] | MIC90 [2] [µg/mL] | MIC [3] [µg/mL] | MIC50 [3] [µg/mL] | MIC90 [3] [µg/mL] | MIC50 [4] [µg/mL] | MIC90 [4] [µg/mL] | MIC50 [5] [µg/mL] | MIC90 [5] [µg/mL] | MIC50 [6] [µg/mL] | MIC [10] [µg/mL] | MIC [11] [µg/mL] | MIC [13] [µg/mL] | MIC [15] [µg/mL] | MIC [16] [µg/mL] | MIC [17] [µg/mL] | survival at 3 mg/kg [18] [%] | survival at 30 mg/kg [19] [%] | further results
1 | C[C@H]1COc2c(N3CCN(C)CC3)c(F)cc3c(=O)c(C(=O)O)cn1c23.C[C@H]1COc2c(N3CCN(C)CC3)c(F)cc3c(=O)c(C(=O)O)cn1c23.O [LEVOFLOXACIN] | 16 | > 32 | 1 | 1 | 0.016 | 0.016 | 0.031 | 0.5 | 2 | 0.031 | 0.063 | 4 |  |  |  |  |  |  |  |  | MIC90 [6]: 32 µg/mL
2 | CC(=O)NC[C@H]1CN(c2ccc(N3CCOCC3)c(F)c2)C(=O)O1 [LINEZOLID] | 2 (≈ 5.93 µM) | 4 (≈ 11.9 µM) | 1 (≈ 2.96 µM) | 1 (≈ 2.96 µM) | 8 (≈ 23.7 µM) | 8 (≈ 23.7 µM) | 16 (≈ 47.4 µM) | 1 (≈ 2.96 µM) | 2 (≈ 5.93 µM) | 8 (≈ 23.7 µM) | 8 (≈ 23.7 µM) |  |  |  |  |  |  |  |  |  | MIC [4]: 1 µg/mL (≈ 2.96 µM); log10CFU/g [7]: 2.46; log10CFU/g [8]: 1.29; log10CFU/g [9]: 3.56
3 | CN(C)c1cc(CNCC(C)(C)C)c(O)c2c1C[C@H]1C[C@H]3[C@H](N(C)C)C(O)=C(C(N)=O)C(=O)[C@@]3(O)C(O)=C1C2=O [OMADACYCLINE] |  |  |  |  |  |  |  |  |  |  |  |  | 0.5 (≈ 0.898 µM) | 2 (≈ 3.59 µM) | 0.031 (≈ 0.0557 µM) | 2 (≈ 3.59 µM) | 16 (≈ 28.7 µM) | 2 (≈ 3.59 µM) | 100 | 33 | MIC [12]: 0.25 µg/mL (≈ 0.449 µM); MIC [14]: 0.125 µg/mL (≈ 0.225 µM); ED50 [20]: 30.3 mg/kg; bioavailability [21]: 1.5%; bioavailability [22]: 0.7%; bioavailability [23]: 33%
4 | CN(C)[C@@H]1C(O)=C(C(N)=O)C(=O)[C@@]2(O)C(O)=C3C(=O)c4c(O)cccc4[C@@](C)(O)[C@H]3C[C@@H]12 [TETRACYCLINE] |  |  |  |  |  |  |  |  |  |  |  |  | 1 (≈ 2.25 µM) | > 32 | 0.25 (≈ 0.563 µM) | 2 (≈ 4.5 µM) | > 32 | 4 (≈ 9 µM) | 100 | 100 | ED50 [20]: 6.9 mg/kg; bioavailability [21]: 6.3%; bioavailability [23]: 50%
5 | CN(C)[C@@H]1C(O)=C(C(N)=O)C(=O)[C@@]2(O)C(O)=C3C(=O)c4c(O)c(NC(=O)[C@@H]5CCCN5C)cc(F)c4C[C@H]3C[C@@H]12 [TP-271] | 0.031 (≈ 0.0555 µM) | 0.13 (≈ 0.233 µM) | 0.016 (≈ 0.0286 µM) | 0.016 (≈ 0.0286 µM) |  | 0.25 (≈ 0.448 µM) | 0.5 (≈ 0.895 µM) | 0.016 (≈ 0.0286 µM) | 0.016 (≈ 0.0286 µM) | 0.016 (≈ 0.0286 µM) | 0.016 (≈ 0.0286 µM) | 0.13 (≈ 0.233 µM) | 0.13 (≈ 0.233 µM) | 0.25 (≈ 0.448 µM) | 0.016 (≈ 0.0286 µM) | 0.25 (≈ 0.448 µM) | 8 (≈ 14.3 µM) | 2 (≈ 3.58 µM) | 100 | 100 | MIC [12]: 0.13 µg/mL (≈ 0.233 µM); MIC [14]: 0.016 µg/mL (≈ 0.0286 µM); bioavailability [22]: 5.7%; MIC [2]: 0.016 µg/mL (≈ 0.0286 µM); MIC [4]: 0.016 µg/mL (≈ 0.0286 µM); MIC [5]: 0.016 µg/mL (≈ 0.0286 µM); MIC90 [6]: 1 µg/mL (≈ 1.79 µM); log10CFU/g [7]: 1.99; log10CFU/g [8]: 3.03; log10CFU/g [24]: 1.77; log10CFU/g [25]: 4.87; log10CFU/g [9]: 4.75
